Test results: ChEMBL document CHEMBL3804761, “Synthesis of a stable and orally bioavailable englerin analogue” (Bioorg Med Chem Lett, 2016)

What was measured:
Type in all cases: functional
[1] = Growth inhibition of human HCT15 cells assessed as cell growth at 10 uM incubated for 48 hrs by sulforhodamine B assay relative to control; conditions: HCT-15, 48 h, read-out: Activity
Procedure, shortened: (§1)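 Run in the standard NCI 60-cell-line screen. Cells were exposed to drug for two days, and the read-out was sulforhodamine B staining. Compound was tested at a single final concentration of 10 µM in every line, and results are reported as growth percent.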

SR = experiment: Growth inhibition of human SR cells assessed as cell growth at 10 uM incubated for 48 hrs by sulforhodamine B assay relative to control; conditions: read-out: Activity; procedure, shortened: as §1
[2] = Growth inhibition of human COLO205 cells incubated for 48 hrs by sulforhodamine B assay; conditions: COLO 205, 48 h; for CC50: read-out: pLC50 (the source's name) (converted); for TGI: read-out: pTGI (converted)
Procedure, shortened: (§2)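 NCI 60-cell-line panel, standard protocol. Cells exposed to compound for two days, growth read by sulforhodamine B staining. Tested at five 10-fold dilutions, top concentration 100 µM, to give dose-response curves.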

[3] = Growth inhibition of human PC3 cells incubated for 48 hrs by sulforhodamine B assay; conditions: PC-3, 48 h; for CC50: read-out: pLC50 (the source's name) (converted); for TGI: read-out: pTGI (converted); procedure, shortened: as §2
[4] = Growth inhibition of human HOP62 cells incubated for 48 hrs by sulforhodamine B assay; conditions: HOP-62, 48 h; for TGI: read-out: pTGI (converted); procedure, shortened: as §2
[5] = Growth inhibition of human BT549 cells assessed as cell growth at 10 uM incubated for 48 hrs by sulforhodamine B assay relative to control; conditions: BT-549, 48 h, read-out: Activity; procedure, shortened: as §1
NCI-H522 = experiment: Growth inhibition of human NCI-H522 cells assessed as cell growth at 10 uM incubated for 48 hrs by sulforhodamine B assay relative to control; conditions: NCI-H522, 48 h, read-out: Activity; procedure, shortened: as §1
[6] = Growth inhibition of human SF295 cells incubated for 48 hrs by sulforhodamine B assay; conditions: SF-295, 48 h; for TGI: read-out: pTGI (converted); procedure, shortened: as §2
[7] = Growth inhibition of human HCT15 cells incubated for 48 hrs by sulforhodamine B assay; conditions: HCT-15, 48 h; for TGI: read-out: pTGI (converted); procedure, shortened: as §2
MDA-MB-468 [8] = experiment: Growth inhibition of human MDA-MB-468 cells incubated for 48 hrs by sulforhodamine B assay; conditions: MDA-MB-468, 48 h; for CC50: read-out: pLC50 (the source's name) (converted); for TGI: read-out: pTGI (converted); procedure, shortened: as §2
[9] = Growth inhibition of human SF539 cells incubated for 48 hrs by sulforhodamine B assay; conditions: SF-539, 48 h; for TGI: read-out: pTGI (converted); procedure, shortened: as §2
[10] = Growth inhibition of human HOP92 cells incubated for 48 hrs by sulforhodamine B assay; conditions: HOP-92, 48 h; procedure, shortened: as §2
[11] = Growth inhibition of human SNB19 cells incubated for 48 hrs by sulforhodamine B assay; conditions: SNB-19, 48 h; for CC50: read-out: pLC50 (the source's name) (converted); for TGI: read-out: pTGI (converted)
Procedure, shortened: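 Tested in the standard NCI 60-cell-line protocol with two-day drug exposure and a sulforhodamine B endpoint. Compounds were first screened at a single final concentration of 10 µM, reported as growth percent. They were then run as five 10-fold dilutions starting from a high concentration of 100 µM to give dose-response curves.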

[12] = Growth inhibition of human OVCAR4 cells incubated for 48 hrs by sulforhodamine B assay; conditions: OVCAR-4, 48 h; for TGI: read-out: pTGI (converted); procedure, shortened: as §2
[13] = Growth inhibition of human OVCAR5 cells assessed as cell growth at 10 uM incubated for 48 hrs by sulforhodamine B assay relative to control; conditions: OVCAR-5, 48 h, read-out: Activity; procedure, shortened: as §1
[14] = Growth inhibition of human HL-60(TB) cells incubated for 48 hrs by sulforhodamine B assay; conditions: HL-60, 48 h; for CC50: read-out: pLC50 (the source's name) (converted); for TGI: read-out: pTGI (converted); procedure, shortened: as §2
M14 = experiment: Growth inhibition of human M14 cells assessed as cell growth at 10 uM incubated for 48 hrs by sulforhodamine B assay relative to control; conditions: M14, 48 h, read-out: Activity; procedure, shortened: as §1
[15] = Growth inhibition of human DU145 cells incubated for 48 hrs by sulforhodamine B assay; conditions: DU-145, 48 h; for CC50: read-out: pLC50 (the source's name) (converted); for TGI: read-out: pTGI (converted); procedure, shortened: as §2
[16] = Growth inhibition of human OVCAR3 cells incubated for 48 hrs by sulforhodamine B assay; conditions: OVCAR-3, 48 h; for TGI: read-out: pTGI (converted); procedure, shortened: as §2
Malme-3M = experiment: Growth inhibition of human MALME-3M cells assessed as cell growth at 10 uM incubated for 48 hrs by sulforhodamine B assay relative to control; conditions: read-out: Activity; procedure, shortened: as §1
MDA-MB-468 [17] = experiment: Growth inhibition of human MDA-MB-468 cells assessed as cell growth at 10 uM incubated for 48 hrs by sulforhodamine B assay relative to control; conditions: MDA-MB-468, 48 h, read-out: Activity; procedure, shortened: as §1
ACHN = experiment: Growth inhibition of human ACHN cells incubated for 48 hrs by sulforhodamine B assay; conditions: for TGI: read-out: pTGI (converted); procedure, shortened: as §2
[18] = Growth inhibition of human RPMI8226 cells incubated for 48 hrs by sulforhodamine B assay; conditions: RPMI-8226, 48 h; for CC50: read-out: pLC50 (the source's name) (converted); for TGI: read-out: pTGI (converted); procedure, shortened: as §2
SK-MEL-5 = experiment: Growth inhibition of human SK-MEL-5 cells assessed as cell growth at 10 uM incubated for 48 hrs by sulforhodamine B assay relative to control; conditions: SK-MEL-5, 48 h, read-out: Activity; procedure, shortened: as §1
[19] = Growth inhibition of human HL-60(TB) cells assessed as cell growth at 10 uM incubated for 48 hrs by sulforhodamine B assay relative to control; conditions: HL-60, 48 h, read-out: Activity
Procedure, shortened: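 Single-dose screen in the NCI 60-cell-line panel at one final concentration of 10 µM. Two-day drug exposure with a sulforhodamine B endpoint. Values are growth percent for each cell line.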

[20] = Growth inhibition of human SF268 cells incubated for 48 hrs by sulforhodamine B assay; conditions: SF-268, 48 h; for TGI: read-out: pTGI (converted); procedure, shortened: as §2
[21] = Growth inhibition of human SNB75 cells assessed as cell growth at 10 uM incubated for 48 hrs by sulforhodamine B assay relative to control; conditions: SNB-75, 48 h, read-out: Activity; procedure, shortened: as §1
[22] = Growth inhibition of human OVCAR4 cells assessed as cell growth at 10 uM incubated for 48 hrs by sulforhodamine B assay relative to control; conditions: OVCAR-4, 48 h, read-out: Activity; procedure, shortened: as §1
K562 = experiment: Growth inhibition of human K562 cells incubated for 48 hrs by sulforhodamine B assay; conditions: K562, 48 h; procedure, shortened: as §2

In the case of `CC(C)[C@@]12C[C@@H](NC(=O)CO)[C@@](C)(O1)[C@@H]1CC[C@@H](C)[C@H]1[C@@H]2OC(=O)/C=C/c1ccccc1`, the growth at 10 µM [1] is reported as 108%, the growth at 10 µM (SR) is reported as 79.1% and the GI50 [2] is reported as 10.7 µM. For the same molecule, the CC50 [2] was greater than 50.1 µM, the TGI [2] was 26.3 µM and the GI50 [3] was 11.7 µM. For the same molecule, the CC50 [3] was greater than 50.1 µM, the TGI [3] was greater than 50.1 µM and the GI50 [4] was 35.5 µM. It also gave an LC50 [4] greater than 50.1 µM, a TGI [4] greater than 50.1 µM and a growth at 10 µM [5] of 84.9%. The growth at 10 µM (NCI-H522) was 76.9%, the GI50 [6] was 18.6 µM and the LC50 (concentration causing 50% net cell kill) [6] was greater than 50.1 µM. For the same molecule, the TGI [6] was greater than 50.1 µM, the GI50 [7] was 16.6 µM and the LC50 [7] was greater than 50.1 µM. The TGI [7] was greater than 50.1 µM, the GI50 (MDA-MB-468 [8]) was 12.3 µM and the CC50 (MDA-MB-468 [8]) was greater than 50.1 µM. For the same molecule, the TGI (MDA-MB-468 [8]) was greater than 50.1 µM, the GI50 [9] was 42.7 µM and the LC50 [9] was greater than 50.1 µM. For the same molecule, the TGI [9] was greater than 50.1 µM, the GI50 [10] was 5.25 µM and the LC50 [10] was greater than 50.1 µM. For the same molecule, the TGI ([10]; read-out: pTGI (converted)) was 24 µM, the GI50 [11] was 24.5 µM and the CC50 [11] was greater than 50.1 µM. It also gave a TGI [11] greater than 50.1 µM, a GI50 [12] of 17.8 µM and an LC50 (concentration killing 50% of cells) [12] greater than 50.1 µM. It also gave a TGI [12] greater than 50.1 µM, a growth at 10 µM [13] of 93% and a GI50 [14] of 14.5 µM. It also gave a CC50 [14] greater than 50.1 µM, a TGI [14] of 37.2 µM and a growth at 10 µM (M14) of 103%. It also gave a GI50 [15] of 25.1 µM, a CC50 [15] greater than 50.1 µM and a TGI [15] greater than 50.1 µM. It also gave a GI50 [16] of 14.8 µM, an LC50 [16] greater than 50.1 µM and a TGI [16] of 49 µM. The growth at 10 µM (Malme-3M) was 95.2%, the growth at 10 µM (MDA-MB-468 [17]) was 91.3% and the GI50 (ACHN) was 3.98 µM. It also gave an LC50 (concentration killing 50% of cells) (ACHN) greater than 50.1 µM, a TGI (ACHN) of 35.5 µM and a GI50 [18] of 11.5 µM. For the same molecule, the CC50 [18] was greater than 50.1 µM, the TGI [18] was 42.7 µM and the growth at 10 µM (SK-MEL-5) was 90.6%. It also gave a growth at 10 µM [19] of 91.7%, a GI50 [20] of 14.8 µM and an LC50 (lethal concentration, 50% net cell kill) [20] greater than 50.1 µM. For the same molecule, the TGI [20] was greater than 50.1 µM and the growth at 10 µM [21] was 59.6%.

For `CC(C)[C@@]12C[C@@H](NC(=O)CO)[C@@](C)(O1)[C@@H]1CC[C@@H](C)[C@H]1[C@@H]2OC(=O)/C=C/C1CCCCC1`, the growth at 10 µM [1] was 102%, the growth at 10 µM (SR) was 93.2% and the GI50 [2] was greater than 44.7 µM. It also gave a CC50 [2] greater than 44.7 µM, a TGI [2] greater than 44.7 µM and a GI50 [3] greater than 44.7 µM. For the same molecule, the CC50 [3] was greater than 44.7 µM, the TGI [3] was greater than 44.7 µM and the growth at 10 µM [22] was 98.6%. The GI50 [4] was greater than 44.7 µM, the LC50 [4] was greater than 44.7 µM and the TGI [4] was greater than 44.7 µM. For the same molecule, the growth at 10 µM [5] was 109%, the growth at 10 µM (NCI-H522) was 88.8% and the GI50 [6] was greater than 44.7 µM. The LC50 (concentration causing 50% net cell kill) [6] was greater than 44.7 µM, the TGI [6] was greater than 44.7 µM and the GI50 [7] was greater than 44.7 µM. The LC50 [7] was greater than 44.7 µM, the TGI [7] was greater than 44.7 µM and the GI50 (MDA-MB-468 [8]) was greater than 44.7 µM. It also gave a CC50 (MDA-MB-468 [8]) greater than 44.7 µM, a TGI (MDA-MB-468 [8]) greater than 44.7 µM and a GI50 [9] greater than 44.7 µM. The LC50 [9] was greater than 44.7 µM, the TGI [9] was greater than 44.7 µM and the GI50 [11] was greater than 44.7 µM. The CC50 [11] was greater than 44.7 µM, the TGI [11] was greater than 44.7 µM and the GI50 [12] was greater than 44.7 µM. It also gave an LC50 (concentration killing 50% of cells) [12] greater than 44.7 µM, a TGI [12] greater than 44.7 µM and a growth at 10 µM [13] of 92.6%. The GI50 [14] was greater than 44.7 µM, the CC50 [14] was greater than 44.7 µM and the TGI [14] was greater than 44.7 µM. The growth at 10 µM (M14) was 104%, the GI50 [15] was greater than 44.7 µM and the CC50 [15] was greater than 44.7 µM. For the same molecule, the TGI [15] was greater than 44.7 µM, the GI50 [16] was greater than 44.7 µM and the LC50 [16] was greater than 44.7 µM. It also gave a TGI [16] greater than 44.7 µM, a growth at 10 µM (Malme-3M) of 109% and a growth at 10 µM (MDA-MB-468 [17]) of 97.5%. It also gave a GI50 (ACHN) of 17 µM, an LC50 (concentration killing 50% of cells) (ACHN) greater than 44.7 µM and a TGI (ACHN) greater than 44.7 µM. It also gave a GI50 [18] greater than 44.7 µM, a CC50 [18] greater than 44.7 µM and a TGI [18] greater than 44.7 µM. For the same molecule, the GI50 (K562) was greater than 44.7 µM, the CC50 (K562; read-out: pLC50 (the source's name) (converted)) was greater than 44.7 µM and the TGI (K562; read-out: pTGI (converted)) was greater than 44.7 µM. It also gave a growth at 10 µM (SK-MEL-5) of 99.3%, a growth at 10 µM [19] of 111% and a GI50 [20] greater than 44.7 µM. It also gave an LC50 (lethal concentration, 50% net cell kill) [20] greater than 44.7 µM, a TGI [20] greater than 44.7 µM and a growth at 10 µM [21] of 86.1%.
